Assay: Toxicity liver stage against HepG2, at 10uM
Assay type: cell-based
Parameters: test concentration 10 uM, cell line HepG2-A16-CD81EGFP
Conditions: human, HepG2-A16-CD81EGFP cells; read-out: INHIBITION
Outline: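 Uninfected HepG2-A16-CD81EGFP cells, 3 × 10^3 per well, 1536-well, plated on prespotted compound at 10 μM final, parasite-free screening media added to match infected plates; puromycin 10 μM positive, DMSO 0.5% negative; run in parallel with 48 h PbLuc assay at 37 °C, 5% CO2; viability by CellTiter-Glo luminescence, normalized to controls.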

| SMILES | cytotoxicity at 10 µM [%] |
| --- | --- |
| COc1ccc(S(=O)(=O)N2CCOC(Cn3ccnc3)C2)cc1 (stereo not drawn) | 7.25 |
| CC(C)[C@H](NC(=O)NC1CCS(=O)(=O)C1)C(=O)NCc1ccc(Cl)cc1 (stereo partly drawn) | 3.09 |
| CCOC(=O)c1sc(NC(=O)c2cc(=O)c(OC)c[nH]2)nc1C | -57.1 |
| COC1CCN(c2ccc(NC(=O)Cn3cccn3)cc2)CC1 | 2.04 |
| CS(=O)(=O)N1CC2(CCN(c3nccs3)CC2)c2ccccc21 | 0.933 |
| C1CCN(Cc2nnn3c2CN(CC2CC2)CCC3)C1 | -139 |
| O=C([C@H]1COC[C@H]2CN(c3ccncn3)C[C@H]21)N1CCCC1 | -140 |
| CCn1nc2ccc(S(=O)(=O)N3CCSCC3)cn2c1=O | 2.4 |
| CC1c2ncc(Cn3cncn3)n2CCN1C(=O)C1CCOCC1 (stereo not drawn) | -13 |
| CC(=O)c1c(O)ccnc1C(F)(F)F | 2.34 |
| Cc1cc2ccccc2n1CC(=O)NCC(=O)N1CCOCC1 | -7.7 |
| O=C(Cc1ccsc1)N1CCC[C@@H]1Cn1c(=O)oc2ccccc21 | 4.53 |
| Cc1noc(-c2cnc(NC3CC3)nc2-c2ccco2)c1C | 6.38 |
| O=C(c1ccc(=O)[nH]n1)N1CCNCC1c1ccccc1 (stereo not drawn) | -2.44 |
| CCn1nnnc1-c1cccc(NC(N)=O)c1 | 8.92 |
| CSCC(=O)NC1(c2cccc(Cl)c2)CC1 | -1.54 |
| CC(C)c1ncc2c(n1)CN(CC1CCCCO1)CC2 (stereo not drawn) | 8.86 |
| NC(=O)C1CCN(C(=O)NC2CCN(CC3CCCC3)C2)CC1 (stereo not drawn) | 13 |
| CC(C)CCC(=O)N1CCN(c2ncnc3nc(N)ccc23)CC1 | 8.32 |
| COCCn1c(C(=O)NC(C(N)=O)C(C)C)cc2ccccc21 (stereo not drawn) | 9.73 |
| Cc1ccc(OCCN(C)C2CCOC2=O)cc1 (stereo not drawn) | -146 |
| Cn1cc(CC(=O)N2CCCC(c3cc(C(F)(F)F)[nH]n3)C2)cn1 (stereo not drawn) | -7.11 |
| COc1ccccc1CCNS(=O)(=O)N1CCOCC1 | 2.52 |

| SMILES | cytotoxicity at 10 µM [%] |
| --- | --- |
| CNC(=O)c1sc(C(NC(=O)c2ccccc2)C2CC2)nc1C (stereo not drawn) | 2.31 |
| CCOC(=O)N(C)C1CCN(Cc2cnc3ccccn23)CC1 | 18.1 |
| CCn1cnnc1CNC(=O)NCC(C)(CC)N1CCOCC1 (stereo not drawn) | -10.3 |
| Cc1c(COC(C)C)cccc1NC(=O)N1CC[C@H](O)C1 | -11 |
| COCc1ccccc1C(=O)NCC(c1c(F)cccc1F)N(C)C (stereo not drawn) | -9.75 |
| COCCOCCCC(=O)N1CCC(Cc2ccccc2OC)CC1 | 7.28 |
| COCCOCCNC(=O)N1CCN(c2ccccc2C#N)CC1 | 6.39 |
| O=C(OC1CCC1)c1ncccc1OCC(F)(F)F | -12.6 |
| Cc1csc(CCNC(=O)C2CCOC2)n1 (stereo not drawn) | -6.17 |
| CC(O)CN1CCN(C(=O)c2cccn2Cc2cccnc2)CC1 (stereo not drawn) | -9.15 |
| CC(=O)N(Cc1ncc(C)o1)C1CCN(CCOc2ccccc2)C1 (stereo not drawn) | 7.02 |
| CCn1cc(NC(=O)C2CCN(Cc3nc(C)c(C)o3)CC2)cn1 | 5.3 |
| CN(C)C(CNC(=O)NCc1cc[nH]n1)c1ccco1 (stereo not drawn) | -5.47 |
| COc1cccc(S(=O)(=O)CCN2CCN(CCO)CC2)c1 | 0.878 |
| CN(CC(N)=O)C(=O)c1cc(Cl)c(Cl)n1C | 8.56 |
| Cc1nc(CCNC(=O)NC2CCCN(c3ncccn3)C2)cs1 (stereo not drawn) | -129 |
| Cc1nn(CC(=O)N2CCN(Cc3cccnc3)CC2)c(C)c1Cl | 0.612 |
| Cc1nc(CC(=O)N2CCN(c3ccc(N(C)C)cc3)CC2)cs1 | 0.236 |
| CC(Oc1ccccc1C(F)(F)F)C(=O)NCCNC(=O)C1CC1 (stereo not drawn) | 6.91 |
| CCn1ccnc1CN1CCN(CCCS(C)(=O)=O)CC1C (stereo not drawn) | -194 |
| CCN(C(=O)NCCc1cccc(F)c1F)C(C)CS(C)(=O)=O (stereo not drawn) | 11.9 |
| NC(=O)NCC1CCCCN1C(=O)c1ccc(Br)s1 (stereo not drawn) | -0.147 |
| O=C(Nc1cccn(Cc2ccc(F)cc2)c1=O)c1csnn1 | 1.51 |

| SMILES | cytotoxicity at 10 µM [%] |
| --- | --- |
| COc1cc(C(=O)N(C)C)ccc1NC(=O)c1ccsc1 | -2.53 |
| Cc1cccc(I)c1C(=O)NCc1ncc[nH]1 | 0.392 |
| CC(CCNC(=O)N1CCC1)N(C)C(=O)OC(C)(C)C (stereo not drawn) | -5.61 |
| O=C1C(Sc2nc(=O)ccn2C2CC2)CCN1c1ccccc1F (stereo not drawn) | 1.73 |
| OCC(CO)Nc1ccc2c(Cl)ccc(Cl)c2n1 | -3.04 |
| CC(C)=CCN1CCN(C(=O)C2CCS(=O)(=O)C2)CC1 (stereo not drawn) | -90.5 |
| CN(Cc1cccc(C#N)c1)C(=O)C1CC(c2cccc(F)c2)=NO1 (stereo not drawn) | 1.85 |
| CCOCCCC(=O)Nc1cccnc1-n1ccnc1C | 9.21 |
| CC(C)c1nc(C2CCCN2c2ncc(C(N)=O)cc2Cl)no1 (stereo not drawn) | 13.4 |
| Cc1n[nH]c(C2CN(Cc3csc(C4CCCCC4)n3)CCO2)n1 (stereo not drawn) | 23.8 |
| Cc1cc(NCCS(C)(=O)=O)nc2ccccc12 | 0.748 |
| Cc1ncc(COc2cccc3c2NC(=O)CO3)s1 | -3.13 |
| COCCNC(=O)NCc1cccc(-n2ccnc2)c1 | 16.1 |
| CC(C)(C#N)c1ccccc1CN(CCO)Cc1ccsc1 | 20 |
| Cc1ccc(OCC(C)NC(=O)CN(C)c2ccc(C#N)cn2)cc1 (stereo not drawn) | -6.05 |
| N#CC1(NC(=O)c2ccc(-c3nc(C4CC4)n[nH]3)cc2)CC1 | -10.7 |
| Cc1nc(-c2ccco2)ccc1C(=O)N1CCc2nnc(N)cc2C1 | -7.09 |
| CC(NC(=O)NCCCn1cccn1)c1cccnc1 (stereo not drawn) | 23.1 |
| CS(=O)(=O)CCSc1cccc(C#N)c1 | -5.61 |
| CC(C)c1cnc(CNc2c(F)cccc2-n2cccn2)o1 | -6.07 |
| Cc1ccn(-c2ccccc2NCc2ncc[nH]2)n1 | -5.95 |
| Cc1noc(C(C)C)c1C(=O)NS(=O)(=O)c1ccc2c(c1)OCCCO2 | -9.06 |
| O=C(c1ccc(-n2cnnc2)nc1)N1CCCC(O)(CO)CC1 (stereo not drawn) | -0.274 |

| SMILES | cytotoxicity at 10 µM [%] |
| --- | --- |
| CCc1nnsc1C(=O)NCCC1CCCN(C(C)C)C1 (stereo not drawn) | 4.95 |
| CN1CC2(CCCN(CCOCc3ccccc3)C2)OC1=O (stereo not drawn) | -10.4 |
| CC(C)CN1CCCn2nc(CNC(=O)CN3CCOC3=O)cc2C1 | 0.541 |
| CN(Cc1ccoc1)C(=O)CN1C(=O)OC(C)(C)C1=O | -128 |
| CC(C)c1nccn1CCCNC(=O)c1ccc(-c2cn[nH]c2)nc1 | -5.84 |
| c1ccc(CCc2noc(CN3CCC(N4CCSCC4)CC3)n2)cc1 | -8.01 |
| O=c1[nH]c(-c2ccccn2)nc2c1CCN(S(=O)(=O)N1CCCC1)C2 | 8.85 |
| O=S(=O)(Cc1ccccc1CN1CC[C@H](CO)[C@H](O)C1)c1ccccc1 | -18.2 |
| CCn1nc(CC(C)C)cc1C(=O)N1CCOCC(O)C1 (stereo not drawn) | -14.3 |
| CC(C)c1noc(CC[C@@H]2CCCN3CCCC[C@H]23)n1 | -0.143 |
| CN(C)c1nc(NCc2cccnc2N)ncc1F | -2.11 |
| C[C@@H]1CN(C(=O)c2cc(Cn3ccc4ccccc43)[nH]n2)C[C@H](C)O1 | -12.2 |
| CSc1cccc(CN2CCn3nc(CNC(C)=O)cc3C2)c1 | -1.03 |
| CCCc1cc(C(=O)NCCCn2nnc3ccccc32)no1 | -12.5 |
| COC(=O)c1ccccc1C(=O)N(CCN(C)C)Cc1sccc1C | -129 |
| CCn1ccnc1CN1CCC(=O)N(CC2CC2)C(C(C)C)C1 (stereo not drawn) | -10.3 |
| O=c1cc(-c2ccncc2)nc(-c2ccc(CN3CC[C@H](O)C3)cc2)[nH]1 | 4.48 |
| O=C(NCCC1CN(C2CCCC2)CCO1)c1c[nH]c(=O)[nH]c1=O (stereo not drawn) | 0.0436 |
| Nc1nc2c(c(=O)[nH]1)CCN(C(=O)c1ccccc1N1CCCC1)C2 | 1.79 |
| CC(=O)c1ccc(C(=O)N2CCC(c3cc(O)nc(C)n3)CC2)s1 | 1.3 |
| Cc1ccccc1N1CCN(C(=O)CCc2nncn2C)C(C)C1 (stereo not drawn) | 3.34 |
| CCC(CC)CN1CCCn2nc(CNC(=O)COC)cc2C1 | 2.66 |
| CCc1cnc(C)nc1NCCN1CCC(O)CC1 | 1.78 |

| SMILES | cytotoxicity at 10 µM [%] |
| --- | --- |
| Cc1cccc(-n2c(C)cc(=O)[nH]c2=O)c1C | -2 |
| CC1CCN(C(=O)c2cccc(CN3CCOCC3)c2)CC1 | 8.07 |
| c1cncc(-n2cnnc2CC2CCNCC2)c1 | -20.1 |
| CCCc1cncnc1N1CCC(NCCc2nc(O)cc(O)n2)CC1 | 5.99 |
| CN1C(=O)CC(C(=O)O)C12CCN(Cc1ccc(Cl)cc1F)CC2 (stereo not drawn) | -7.82 |
| CCN1CC2(CCN(CCOCCO)CC2)CC(c2ccccc2)C1=O (stereo not drawn) | 42.4 |
| CCn1c(Cn2cncn2)nnc1C1CCN(C(=O)CCSC)CC1 | -13.6 |
| Cc1ccc(C(C)N(C)Cc2nc3c(cnn3C)c(=O)[nH]2)c(C)c1 (stereo not drawn) | -12.4 |
| CSc1ccc(CN(C)C(=O)c2cc3c([nH]c2=O)CCCC3=O)cc1 | -1.25 |
| COCCCNC(=O)CN(C)C(=O)c1ccc(OC)cc1O | -10.7 |
| c1ccc(OCC2CC2)c(CNC2CCc3ncnn3C2)c1 (stereo not drawn) | -6.72 |
| Cc1nc(C)c(C(=O)NCCNC(=O)Cc2ccccc2)s1 | -7.89 |
| c1nc(N2CCOCC2)sc1-c1cncn1CCCN1CCCCC1 | 0.682 |
| N#Cc1cccc(N2CCCC3(C2)CN(c2ncc(F)cn2)CCO3)n1 (stereo not drawn) | 22.3 |
| CN(Cc1cccnc1)C[C@@H]1OC[C@H]2CN(Cc3ccco3)CC[C@H]21 | -147 |
| CNCc1nc(-c2ccc3c(c2)OCO3)c[nH]1 | 3.44 |
| Cc1nc(C)n(CC2CN(Cc3nccs3)Cc3nccn3C2)n1 (stereo not drawn) | -140 |
| O=C(NC[C@H]1OC[C@@H]2CN(Cc3ccco3)CC[C@@H]21)c1cccnc1 | -141 |
| C1CN(CC2CCOCC2)Cc2c(COCC3CC3)nnn2C1 | -130 |
| Cc1nc[nH]c1CN1C[C@H]2CC[C@@H](C1)N(C(=O)CCc1cccnc1)C2 | -14.2 |
| Cc1ccc(C(NC(=O)C2CCC(O)CC2)c2cccnc2)cc1C (stereo not drawn) | 24.2 |
